Assays:
[1] = molecular target: T1, Histone deacetylase 1/6 (Homo sapiens) (UniProt Q13547+Q9UBN7); assay: Inhibition of HDAC1/HDAC6 in human Cal27CisR cells assessed as potentiation of 1 uM cisplatin-induced cytotoxicity by measuring combination index at 600 uM preincubated for 48 hrs followed by cisplatin treatment measured after 72 hrs by MTT assay; assay type: cell-based
In short: (§1)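 Cal27CisR cells preincubated 48 h with the HDAC inhibitor, then exposed to cisplatin for 72 h. Viability read by MTT. Combination index calculated by the Chou–Talalay method: CI > 1 antagonism, CI = 1 additive, CI < 0.9 synergism. Points with fraction affected below 0.20 are flagged. Values are the mean of three experiments.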

[2] = molecular target: T2, Histone deacetylase 8 (Homo sapiens, UniProt Q9BY41); assay: Inhibition of human HDAC8 using Z-L-Lys(epsilon-trifluoroacetyl)-AMC as substrate measured after 90 mins by fluorescence assay
T2 sequence (Q9BY41 whole entry): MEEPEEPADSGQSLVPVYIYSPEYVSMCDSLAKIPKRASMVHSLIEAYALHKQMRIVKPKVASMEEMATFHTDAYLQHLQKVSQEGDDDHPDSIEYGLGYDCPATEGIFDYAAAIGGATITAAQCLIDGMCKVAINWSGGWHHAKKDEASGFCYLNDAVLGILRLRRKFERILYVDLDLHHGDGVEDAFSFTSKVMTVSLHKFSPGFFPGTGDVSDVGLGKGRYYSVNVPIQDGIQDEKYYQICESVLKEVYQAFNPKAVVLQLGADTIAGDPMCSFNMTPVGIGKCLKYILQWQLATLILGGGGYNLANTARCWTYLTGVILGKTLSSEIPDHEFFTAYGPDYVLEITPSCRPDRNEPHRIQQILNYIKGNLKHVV

[3] = molecular target: T1, Histone deacetylase 1/6 (Homo sapiens); assay: Inhibition of HDAC1/HDAC6 in human Cal27CisR cells assessed as potentiation of 1 uM cisplatin-induced cytotoxicity by measuring combination index at 700 uM preincubated for 48 hrs followed by cisplatin treatment measured after 72 hrs by MTT assay; assay type: cell-based; in short: as §1
[4] = molecular target: Histone deacetylase 4 (Homo sapiens, UniProt P56524); assay: Inhibition of recombinant human N-terminal GST-tagged/C-terminal His-tagged HDAC4 expressed in insect cells using Boc-K(Ac)-AMC as substrate by fluorescence assay
[5] = tested on: A2780cisR; assay: Antiproliferative activity against human A2780cisR cells measured after 72 hrs by MTT assay; assay type: functional, cell-based
[6] = molecular target: T1, Histone deacetylase 1/6 (Homo sapiens); assay: Inhibition of HDAC1/HDAC6 in human Cal27CisR cells assessed as potentiation of 10 uM cisplatin-induced cytotoxicity by measuring combination index at 800 nM preincubated for 48 hrs followed by cisplatin treatment measured after 72 hrs by MTT assay
[7] = tested on: CAL-27; assay: Potentiation of 2 uM cisplatin-induced cytotoxicity against human CAL27 cells assessed as decrease in cell viability by measuring combination index at 600 uM preincubated for 48 hrs followed by cisplatin treatment measured after 72 hrs by MTT assay; assay type: functional; settings: in the assay text read “at 600 nM” for “at 600 uM”
In short: (§2)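 HDAC inhibitor was added 48 h before cisplatin, then cells were exposed to cisplatin for 72 h and viability was read by MTT assay. Combination index was computed by the Chou–Talalay method: CI > 1 is antagonism, CI = 1 additive, CI < 0.9 synergism. Points with fraction affected below 0.20 were flagged.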

[8] = molecular target: T1, Histone deacetylase 1/6 (Homo sapiens); assay: Inhibition of HDAC1/HDAC6 in human Cal27CisR cells assessed as potentiation of 20 uM cisplatin-induced cytotoxicity by measuring combination index at 800 nM preincubated for 48 hrs followed by cisplatin treatment measured after 72 hrs by MTT assay
[9] = molecular target: T1, Histone deacetylase 1/6 (Homo sapiens); assay: Inhibition of HDAC1/HDAC6 in human Cal27CisR cells assessed as potentiation of 20 uM cisplatin-induced cytotoxicity by measuring combination index at 700 nM preincubated for 48 hrs followed by cisplatin treatment measured after 72 hrs by MTT assay
[10] = molecular target: T1, Histone deacetylase 1/6 (Homo sapiens); assay: Inhibition of HDAC1/HDAC6 in human Cal27CisR cells assessed as potentiation of 5 uM cisplatin-induced cytotoxicity by measuring combination index at 800 uM preincubated for 48 hrs followed by cisplatin treatment measured after 72 hrs by MTT assay; assay type: cell-based
In short: (§3)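 Cal27 and cisplatin-resistant Cal27CisR cells were preincubated with the HDAC inhibitor for 48 h, then given cisplatin in combination. Viability was read by MTT after 72 h. The combination index was computed by the Chou–Talalay method: CI > 1 is antagonism, CI = 1 is additive, and CI < 0.9 is synergism. Points with fraction affected below 0.20 were flagged.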

[11] = tested on: CAL-27; assay: Potentiation of 5 uM cisplatin-induced cytotoxicity against human CAL27 cells assessed as decrease in cell viability by measuring combination index at 500 uM preincubated for 48 hrs followed by cisplatin treatment measured after 72 hrs by MTT assay; assay type: functional; settings: in the assay text read “at 500 nM” for “at 500 uM”; in short: as §2
[12] = Inhibition of HDAC in human A2780CisR cells using Boc-Lys(epsilon-Ac)-AMC as substrate preincubated for 18 hrs followed by substrate addition measured after 3 hrs by fluorescence assay; assay type: cell-based
[13] = Antiproliferative activity against human Med8A cells after 72 hrs by Celltiter-Glo assay; assay type: functional, cell-based
[14] = molecular target: T1, Histone deacetylase 1/6 (Homo sapiens); assay: Inhibition of HDAC1/HDAC6 in human Cal27CisR cells assessed as potentiation of 1 uM cisplatin-induced cytotoxicity by measuring combination index at 500 nM preincubated for 48 hrs followed by cisplatin treatment measured after 72 hrs by MTT assay
[15] = molecular target: T1, Histone deacetylase 1/6 (Homo sapiens); assay: Inhibition of HDAC1/HDAC6 in human Cal27CisR cells assessed as potentiation of 3.16 uM cisplatin-induced cytotoxicity by measuring combination index at 800 nM preincubated for 48 hrs followed by cisplatin treatment measured after 72 hrs by MTT assay
[16] = tested on: CAL-27; assay: Potentiation of 0.5 uM cisplatin-induced cytotoxicity against human CAL27 cells assessed as decrease in cell viability measuring combination index at 500 uM preincubated for 48 hrs followed by cisplatin treatment measured after 72 hrs by MTT assay; assay type: functional; settings: in the assay text read “at 500 nM” for “at 500 uM”; in short: as §3
[17] = Antiproliferative activity against human Cal27CisR cells measured after 72 hrs by MTT assay; assay type: functional, cell-based
[18] = tested on: CAL-27; assay: Antiproliferative activity against human CAL27 cells measured after 72 hrs by MTT assay; assay type: functional, cell-based; settings: CAL-27, 72 h
[19] = tested on: CAL-27; assay: Potentiation of 5 uM cisplatin-induced cytotoxicity against human CAL27 cells assessed as decrease in cell viability by measuring combination index at 800 uM preincubated for 48 hrs followed by cisplatin treatment measured after 72 hrs by MTT assay; assay type: functional; settings: in the assay text read “at 800 nM” for “at 800 uM”; in short: as §2

T1 sequence (Q13547 whole entry, looked up): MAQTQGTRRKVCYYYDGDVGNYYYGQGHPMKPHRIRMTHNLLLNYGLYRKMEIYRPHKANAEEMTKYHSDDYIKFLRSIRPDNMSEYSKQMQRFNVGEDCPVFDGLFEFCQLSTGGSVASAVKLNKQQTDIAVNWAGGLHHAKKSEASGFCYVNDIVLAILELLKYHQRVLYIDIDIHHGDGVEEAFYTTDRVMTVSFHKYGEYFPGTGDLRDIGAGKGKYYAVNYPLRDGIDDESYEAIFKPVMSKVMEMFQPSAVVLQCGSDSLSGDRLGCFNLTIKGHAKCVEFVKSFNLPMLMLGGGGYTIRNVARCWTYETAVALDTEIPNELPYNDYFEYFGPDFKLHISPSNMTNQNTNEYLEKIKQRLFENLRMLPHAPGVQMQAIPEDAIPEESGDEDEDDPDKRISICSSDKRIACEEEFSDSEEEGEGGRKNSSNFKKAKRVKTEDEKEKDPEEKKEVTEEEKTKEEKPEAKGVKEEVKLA
T1 sequence (Q9UBN7 whole entry, looked up): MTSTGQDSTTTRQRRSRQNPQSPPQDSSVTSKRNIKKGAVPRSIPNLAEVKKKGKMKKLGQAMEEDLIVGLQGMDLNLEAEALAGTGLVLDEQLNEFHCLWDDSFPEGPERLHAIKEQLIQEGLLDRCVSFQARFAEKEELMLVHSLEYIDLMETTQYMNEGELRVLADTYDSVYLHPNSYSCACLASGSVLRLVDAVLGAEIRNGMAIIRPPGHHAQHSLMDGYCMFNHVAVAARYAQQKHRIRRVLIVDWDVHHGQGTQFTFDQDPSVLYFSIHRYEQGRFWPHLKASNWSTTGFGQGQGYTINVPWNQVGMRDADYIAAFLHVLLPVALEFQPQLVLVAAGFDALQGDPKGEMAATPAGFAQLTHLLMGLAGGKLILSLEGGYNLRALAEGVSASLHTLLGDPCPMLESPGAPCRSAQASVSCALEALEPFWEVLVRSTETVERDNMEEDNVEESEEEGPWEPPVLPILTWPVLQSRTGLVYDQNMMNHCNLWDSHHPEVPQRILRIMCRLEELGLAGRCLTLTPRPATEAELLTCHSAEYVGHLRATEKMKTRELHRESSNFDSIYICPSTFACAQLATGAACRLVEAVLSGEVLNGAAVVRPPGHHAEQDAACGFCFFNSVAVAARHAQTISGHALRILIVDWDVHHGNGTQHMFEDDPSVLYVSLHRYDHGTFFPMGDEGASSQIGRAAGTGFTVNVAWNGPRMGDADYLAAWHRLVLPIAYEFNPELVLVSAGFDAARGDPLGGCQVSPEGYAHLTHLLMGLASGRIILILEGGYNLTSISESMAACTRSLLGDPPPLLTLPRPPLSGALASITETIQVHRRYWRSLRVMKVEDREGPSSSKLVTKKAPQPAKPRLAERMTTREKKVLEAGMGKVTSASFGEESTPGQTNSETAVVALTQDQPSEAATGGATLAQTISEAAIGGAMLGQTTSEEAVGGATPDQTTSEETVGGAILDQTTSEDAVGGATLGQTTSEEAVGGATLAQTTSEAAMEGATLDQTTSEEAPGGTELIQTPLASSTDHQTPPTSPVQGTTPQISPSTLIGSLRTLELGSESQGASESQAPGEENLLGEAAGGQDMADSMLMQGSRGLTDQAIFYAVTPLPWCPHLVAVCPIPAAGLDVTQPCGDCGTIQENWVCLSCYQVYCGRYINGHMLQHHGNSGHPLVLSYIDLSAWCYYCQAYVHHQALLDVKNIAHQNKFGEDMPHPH
Sequence of Histone deacetylase 4 (P56524 whole entry): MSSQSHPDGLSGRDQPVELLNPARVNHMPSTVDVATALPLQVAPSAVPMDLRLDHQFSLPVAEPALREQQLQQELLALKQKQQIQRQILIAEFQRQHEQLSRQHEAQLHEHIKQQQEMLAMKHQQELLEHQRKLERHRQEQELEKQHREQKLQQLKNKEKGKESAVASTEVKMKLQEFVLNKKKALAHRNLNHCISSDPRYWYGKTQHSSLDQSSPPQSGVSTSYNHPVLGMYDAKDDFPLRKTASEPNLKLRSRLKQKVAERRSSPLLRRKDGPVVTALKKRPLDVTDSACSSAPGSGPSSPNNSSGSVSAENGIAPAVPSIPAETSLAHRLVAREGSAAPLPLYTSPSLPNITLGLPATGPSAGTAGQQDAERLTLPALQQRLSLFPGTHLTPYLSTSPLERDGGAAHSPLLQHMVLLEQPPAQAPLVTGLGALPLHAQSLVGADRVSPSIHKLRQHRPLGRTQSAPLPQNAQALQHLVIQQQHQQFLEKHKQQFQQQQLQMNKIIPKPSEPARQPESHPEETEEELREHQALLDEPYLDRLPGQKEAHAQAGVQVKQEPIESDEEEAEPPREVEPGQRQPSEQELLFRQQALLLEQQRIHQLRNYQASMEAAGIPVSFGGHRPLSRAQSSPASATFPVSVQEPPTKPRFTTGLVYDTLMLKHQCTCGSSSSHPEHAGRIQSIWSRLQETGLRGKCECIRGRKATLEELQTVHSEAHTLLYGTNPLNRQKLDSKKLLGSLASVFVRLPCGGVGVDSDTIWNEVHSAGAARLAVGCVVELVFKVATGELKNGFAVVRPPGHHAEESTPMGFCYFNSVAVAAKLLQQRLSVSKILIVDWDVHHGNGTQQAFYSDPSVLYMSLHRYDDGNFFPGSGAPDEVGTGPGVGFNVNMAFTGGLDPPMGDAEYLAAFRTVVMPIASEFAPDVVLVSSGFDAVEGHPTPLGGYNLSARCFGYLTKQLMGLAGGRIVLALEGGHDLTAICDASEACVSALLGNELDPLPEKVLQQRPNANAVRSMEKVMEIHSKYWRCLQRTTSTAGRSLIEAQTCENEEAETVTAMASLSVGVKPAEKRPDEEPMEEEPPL

COc1cc(NC(=O)NOCCCCCC(=O)NO)c2ncccc2c1
CI [1]: < 0.2 | IC50 [2]: 1080 nM | CI [3]: < 0.2 | IC50 [4]: > 10000 nM | IC50 [5]: 400 nM | CI [6]: 0.35 | CI [7]: 0.37 | CI [8]: 0.37 | CI [9]: 0.37 | CI [10]: 0.37 | CI [11]: 0.35 | IC50 [12]: 500 nM | IC50 [13]: 1210 nM | CI [14]: < 0.2 | CI [15]: 0.51 | CI [16]: 0.87 | IC50 [17]: 1300 nM | IC50 [18]: 900 nM | CI [19]: 0.36

COc1cc(NC(=O)NOCCCCCC(=O)NO)c2nccc(C)c2c1
CI [1]: < 0.2 | IC50 [2]: 1220 nM | CI [3]: < 0.2 | IC50 [4]: > 10000 nM | IC50 [5]: 300 nM | CI [6]: 0.23 | CI [7]: 0.26 | CI [8]: 0.28 | CI [9]: 0.25 | CI [10]: 0.23 | CI [11]: 0.29 | IC50 [12]: 400 nM | IC50 [13]: 600 nM | CI [14]: < 0.2 | CI [15]: 0.26 | CI [16]: 0.49 | IC50 [17]: 1300 nM | IC50 [18]: 600 nM | CI [19]: 0.38

COc1cc(NC(=O)NOCCCCCC(=O)NO)c2nc(OC)cc(C)c2c1
CI [1]: 0.56 | IC50 [2]: 1540 nM | CI [3]: < 0.2 | IC50 [4]: > 10000 nM | IC50 [5]: 400 nM | CI [6]: 0.23 | CI [7]: 0.49 | CI [8]: 0.21 | CI [9]: 0.21 | CI [10]: 0.26 | CI [11]: 0.43 | IC50 [12]: 500 nM | IC50 [13]: 590 nM | CI [14]: 0.56 | CI [15]: 0.29 | CI [16]: 0.66 | IC50 [17]: 1300 nM | IC50 [18]: 1000 nM | CI [19]: 0.69
